SMILES strings stand for the structures. Activity calls are given as the source filed them. No cut-off for these calls is given here.

Results on three molecules are retold here after ChEMBL document CHEMBL1123363, “(5-Amino-1,3-dimethyl-1H-pyrazol-4-yl)(2-fluorophenyl)methanones . A series of novel potential antipsychotic agents” (J Med Chem, 1986).

The species entered for experiment [1] is Rattus norvegicus. In words: Compound was tested for its potential to produce clonic seizures in rats; + indicates compound is causing seizures. Type of experiment: functional, organism-based. The procedure, abridged: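 Any sign of seizure marked the compound as seizure-causing; the outcome was not quantified.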
The species named for experiment [2] is Rattus norvegicus. The experiment can be described thus: Effective dose required for inhibition of Sidman avoidance in rats. It counts as functional. The procedure, abridged:
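Mature male Long–Evans rats, trained on a modified Sidman avoidance schedule in lever-equipped operant chambers, were dosed orally and tested in 6-h sessions. Inhibition was expressed as % of each animal's own nondrug responding. At least three doses were given to four animals, with sessions at least 1 week apart. ED50 from nonlinear regression of dose–effect.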

For experiment [3], the target named is T1, Adrenergic receptor alpha-2 (Rattus norvegicus, UniProt P22086+P19328+P22909).
T1 sequence (P22086 whole entry): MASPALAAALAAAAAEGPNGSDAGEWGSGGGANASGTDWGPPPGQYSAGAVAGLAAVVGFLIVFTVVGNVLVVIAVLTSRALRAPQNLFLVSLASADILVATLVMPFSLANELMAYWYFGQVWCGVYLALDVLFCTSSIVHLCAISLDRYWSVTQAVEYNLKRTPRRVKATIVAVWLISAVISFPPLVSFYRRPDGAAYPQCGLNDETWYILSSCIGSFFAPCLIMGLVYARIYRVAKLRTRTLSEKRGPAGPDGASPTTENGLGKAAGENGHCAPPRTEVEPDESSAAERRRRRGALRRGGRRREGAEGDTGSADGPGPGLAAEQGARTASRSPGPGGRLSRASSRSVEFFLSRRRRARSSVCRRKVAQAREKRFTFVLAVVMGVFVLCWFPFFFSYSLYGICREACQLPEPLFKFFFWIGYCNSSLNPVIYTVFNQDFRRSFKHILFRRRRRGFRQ
T1 sequence (P19328 whole entry): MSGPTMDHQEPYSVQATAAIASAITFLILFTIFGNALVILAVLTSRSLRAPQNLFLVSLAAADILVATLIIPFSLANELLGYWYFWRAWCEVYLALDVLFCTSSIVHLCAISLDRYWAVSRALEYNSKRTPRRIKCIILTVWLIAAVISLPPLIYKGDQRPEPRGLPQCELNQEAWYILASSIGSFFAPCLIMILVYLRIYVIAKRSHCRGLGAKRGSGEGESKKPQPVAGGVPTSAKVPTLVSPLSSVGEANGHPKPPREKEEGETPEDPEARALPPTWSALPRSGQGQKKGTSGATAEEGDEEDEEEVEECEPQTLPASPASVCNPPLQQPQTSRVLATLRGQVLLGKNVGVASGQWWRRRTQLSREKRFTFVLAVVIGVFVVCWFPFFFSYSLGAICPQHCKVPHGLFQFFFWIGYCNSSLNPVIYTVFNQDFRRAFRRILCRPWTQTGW
T1 sequence (P22909 whole entry): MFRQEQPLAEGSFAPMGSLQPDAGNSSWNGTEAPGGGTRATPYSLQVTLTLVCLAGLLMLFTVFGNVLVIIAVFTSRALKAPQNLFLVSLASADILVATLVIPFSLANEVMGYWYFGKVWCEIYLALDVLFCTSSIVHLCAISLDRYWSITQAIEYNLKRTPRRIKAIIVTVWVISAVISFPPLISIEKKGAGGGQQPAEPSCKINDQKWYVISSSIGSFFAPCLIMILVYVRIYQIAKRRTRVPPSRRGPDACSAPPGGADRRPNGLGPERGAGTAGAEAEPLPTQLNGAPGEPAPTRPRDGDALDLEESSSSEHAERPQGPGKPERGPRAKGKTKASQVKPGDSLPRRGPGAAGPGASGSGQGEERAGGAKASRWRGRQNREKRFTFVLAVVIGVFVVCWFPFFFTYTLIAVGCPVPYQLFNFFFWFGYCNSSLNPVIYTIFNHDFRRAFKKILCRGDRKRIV
In words: Binding affinity against the alpha-2 adrenergic receptor using [3H]- clonidine. It counts as protein assay. The procedure, abridged:
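α2 sites in rat cerebral cortex membranes (male Long-Evans, 150–250 g) labelled with [3H]clonidine at 0.4 nM final. (-)-Norepinephrine at 10 μM final was the reference. IC50 from four or five concentrations by nonlinear fit.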

Experiment [4] deals with GABA-A receptor; anion channel. In words: Displacement of [3H]-GABA from rat brain Gamma-aminobutyric acid receptor. The method, boiled down: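 GABA binding in membranes of rat whole brain minus cerebellum and brain stem (male Long-Evans, 150–250 g), using [3H]-GABA at 25 nM final. GABA at 1 mM final was the reference. IC50 from four or five concentrations by nonlinear curve fitting.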
(Displacement assays read how much labelled ligand stays bound in the presence of the test substance.)

In experiment [5] the test system is Rattus norvegicus. In words: Compound was tested for its affect on the accumulation of the dopamine metabolite homovanillic acid (HAV) in the rat striatum at 83 mg/kg dose after peroral administration. It counts as functional. The settings on record: route oral. The procedure, abridged:
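Male Long–Evans rats were dosed orally and decapitated 2 h later. Striatal HVA was isolated on Sephadex G-10 and measured spectrofluorometrically, expressed as % control ± SEM.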

Experiment [6] has as its system Rattus norvegicus. In words: Compound was tested for serum prolactin assay method in rats at 10 mg/kg dose after peroral administration. It counts as functional. Conditions: route oral. The method, boiled down: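 Seven-week-old male Sprague–Dawley rats, five per group, were dosed orally and killed by decapitation 1 h later. Serum prolactin from trunk blood was measured by radioimmunoassay with [125I]-PRL and expressed as % of control (mean ± SEM).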

The subject of experiment [7] is Rattus norvegicus. In words: Compound was tested for its antagonized affect on the accumulation of the brain dopamine induced by butyrolactone (GBL) at 25 mg/kg after intraperitoneal administration. Type of experiment: functional. More on the design: scale not given: the % may be the effect or the level left. The method, boiled down:
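Rats received test compound ip 30 min before γ-butyrolactone (750 mg/kg ip) and were killed 1 h after GBL. Dopamine in brain minus brain stem and cerebellum (four to six rats) was measured spectrofluorometrically and expressed as % of the GBL-treated group.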

For a further experiment, the system named is Canis familiaris. In words: Emesis test in dogs was determined when dose administered per orally. Type of experiment: functional. Conditions: Canis lupus familiaris, po; read-out: MED. The procedure, abridged:
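Fasted dogs (7–12 kg), normally three per dose, were dosed orally and observed hourly for up to 6 h for emesis and other autonomic or behavioural signs. The minimal effective dose was the lowest dose producing emesis in any animal.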

Experiment [8] relates to Rattus norvegicus. The experiment can be described thus: Inhibition of conditional avoid in rats after peroral administration. Type of experiment: functional. The settings on record: po. The procedure, abridged: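 Fasted male Wistar rats (150–250 g) were trained to jump to a platform at a buzzer to avoid grid shock (1.1 mA/s). After oral dosing they were tested every 20 min for 6 h over 19 trials, 10 rats per dose, each rat used once. Peak effect was the mean of the four consecutive trials with the largest effect, computed from response latency. ED50 read graphically from at least three doses.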

The target of another experiment is T2, Adenosine receptor A1 (Rattus norvegicus, UniProt P25099).
T2 sequence (P25099 whole entry): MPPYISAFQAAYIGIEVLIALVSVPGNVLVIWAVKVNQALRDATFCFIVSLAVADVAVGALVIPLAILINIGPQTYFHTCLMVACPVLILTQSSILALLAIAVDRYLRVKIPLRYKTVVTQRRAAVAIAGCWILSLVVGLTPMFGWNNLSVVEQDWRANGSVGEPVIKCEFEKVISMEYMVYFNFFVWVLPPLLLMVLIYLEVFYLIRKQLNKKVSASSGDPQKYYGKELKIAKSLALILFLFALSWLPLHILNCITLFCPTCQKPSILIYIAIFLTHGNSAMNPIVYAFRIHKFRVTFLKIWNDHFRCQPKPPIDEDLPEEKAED
The experiment can be described thus: Binding affinity towards rat brain adenosine A1 receptor using [3H]- CHA. The procedure, abridged: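 Adenosine A1 binding in membranes of rat whole brain minus brain stem and cerebellum (male Long-Evans, 150–250 g), using [3H]-CHA at 1.0 nM final. Theophylline at 1 mM final was the reference. IC50 from four or five concentrations by nonlinear fit.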

As a reminder, the ED50 is the dose that gives a 50% effect, or the effect in half of the subjects. For the molecule `Cc1nn(C)c(N)c1C(=O)c1ccccc1F`, the Clonic seizures result in the experiment filed under Rattus norvegicus [1] was “Active”. Further, in the experiment filed under Rattus norvegicus [2], the ED50 was found to be 20 mg/kg.
What is called IC50 is the midpoint of a concentration-inhibition curve. Turning to `CCN(CC)CC(=O)Nc1c(C(=O)c2ccccc2F)c(C)nn1C`, the IC50 in experiment [3] and in experiment [4] was more than 10 µM each time. In addition, the Control in the experiment on Rattus norvegicus [5] amounted to 102.1%; in the experiment with Rattus norvegicus [6] it was 52.9%; with Rattus norvegicus [7], 85.5%.
In the case of `Cc1nn(C)c(NC(=O)CNCCCN2CCCCC2C)c1C(=O)c1ccccc1F` (stereo not given), the minimal effective dose in the experiment with Canis familiaris came to 56 mg/kg. The same molecule displayed a median effective dose (ED50) with Rattus norvegicus [8] of 43.5 mg/kg. The molecule also registered an IC50 on Adenosine receptor A1 of more than 10 µM.
